As usually defined, the AC50 is the concentration giving half of the maximal activity seen.

Structures are written as SMILES. Calls of active or inactive are those of the source.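 How the source made its calls: active means compounds raising nuclear GFP-tagged hypoxia factor signal, with fitted half-maximal dose at or below the top valid dose; inconclusive means flat response of 30 to 70% activation, or poor curve fit; inactive means the rest, including opposite-direction effects.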

Tested on in the first assay: not listed separately
In words: GFP-HIF1a nuclear translocation activators – imaging, U2OS HIF1a-GFP, high content, dry powder, dose response (AID 488820). The note with it: U2OS HIF1a-GFP, nuclear intensity imaging; at 38 µM (top of the series). In short, it runs like this:
(§1)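 Material: U2OS cells with GFP-HIF1alpha. Quantity: 2,000 cells/well. Buffer or medium: phenol-red-free medium. Compound: 8-point, 3-fold series. Times: plating 24 h pre-dose, 24 h exposure, 37 °C, 21% O2. Replicates: each dose series tested in duplicate.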
As to `O=C(NCc1ccccc1)c1cc(-c2ccccc2)on1`, the activation was 15.8% (inactive).

Turning to `O=C(Nc1ncc2ccccc2n1)c1cc(-c2ccccc2)on1`, the activation was 1.57% (inactive).

For the molecule `O=C(Nc1nc(-c2ccccc2)cs1)c1cc(-c2ccccc2)on1`, the activation is 4.03% (inactive).

`CN1CCN(C(=O)c2cc(-c3ccccc3)on2)CC1`: the activation was 3.08% (inactive).

In the case of `O=C(c1cc(-c2ccccc2)on1)N1CCC(CO)CC1`, the activation was -4.8% (inactive).

Consider `O=C(NCC1CCCCC1)c1cc(-c2ccccc2)on1`, for which the activation was 18.3% (inactive).

With `Cc1ccccc1CNC(=O)c1cc(-c2ccccc2)on1`, the activation is 23% (inactive).

As for `O=C(Nc1ncc(-c2ccccc2)o1)c1cc(-c2ccccc2)on1`, the activation was 7.7% (inactive).

For the molecule `Cc1cccc(CNC(=O)c2cc(-c3ccccc3)on2)c1`, the activation was 11.8% (inactive).

`O=C(NC1Cc2ccccc2C1)c1cc(-c2ccccc2)on1`: the activation is 6.89% (inactive).

With `CN(C)CCNC(=O)c1cc(-c2ccccc2)on1`, the activation was 6.65% (inactive).

For `O=C(NCCN1CCCCC1)c1cc(-c2ccccc2)on1`, the activation was 31.8% (inactive).

Turning to `O=C(c1cc(-c2ccccc2)on1)N1CCN(c2ccncc2)CC1`, the activation is 31% (inactive).

With `Cc1cccc(NC(=O)c2cc(-c3ccccc3)on2)n1`, the activation was 9.15% (inactive).

As to `O=C(Nc1cn2ccccc2n1)c1cc(-c2ccccc2)on1`, the activation was 1.49% (inactive).

For `CC(C)(C)CCNC(=O)c1cc(-c2ccccc2)on1`, the activation is 17.6% (inactive).

For the molecule `O=C(Nc1ccc2ccccc2n1)c1cc(-c2ccccc2)on1`, the activation is -3.83% (inactive).

Take `O=C(c1cc(-c2ccccc2)on1)N1CCc2cccnc21`: the activation was -2.04% (inactive).

With `O=C(Nc1nnc(-c2ccccc2)s1)c1cc(-c2ccccc2)on1`, the activation was -0.482% (inactive).

For the molecule `O=C(NC1CCc2ccccc2C1)c1cc(-c2ccccc2)on1` (stereo not drawn), the activation was 30.1% (inactive).

`Cn1c(-c2ccccc2)cnc1NC(=O)c1cc(-c2ccccc2)on1`: the activation was -4.96% (inactive).

As for `O=C(Nc1cnc2ccccc2c1)c1cc(-c2ccccc2)on1`, the activation was 5.39% (inactive).

Regarding `Cn1c(NC(=O)c2cc(-c3ccccc3)on2)nc2ccccc21`, the activation is -0.56% (inactive).

In the case of `O=C(c1cc(-c2ccccc2)on1)N1CCC(N2CCOCC2)CC1`, the activation was 14.1% (inactive).

For `Cc1ccc(CNC(=O)c2cc(-c3ccccc3)on2)cc1`, the activation is 12.8% (inactive).

For the molecule `Cc1ccc(NC(=O)c2cc(-c3ccccc3)on2)cn1`, the activation is 25.1% (inactive).

For `O=C(c1cc(-c2ccccc2)on1)N1CCC(N2CCCC2)CC1`, the activation is 12.8% (inactive).

For the molecule `O=C(Nc1nc2ccccc2s1)c1cc(-c2ccccc2)on1`, the activation is 12.2% (inactive).

The next assay has as its system U2OS HIF1a-GFP, nuclear intensity imaging. Described as above.
Conditions: not given
The essentials: as §1
Take `Cn1c(-c2ccccc2)cnc1Nc1nc(-c2ccccn2)nnc1-c1ccccc1`: the concentration at half-maximal activity (AC50) was 4.31 µM.

As for `OCCCNc1nc(-c2ccccn2)nnc1-c1ccccc1`, the AC50 is 5.73 µM.

Take `Cc1cccc(Nc2nc(-c3ccccn3)nnc2-c2ccccc2)n1`: the AC50 was 2.98 µM.

Turning to `c1ccc(-c2nnc(-c3ccccn3)nc2N2CCC(N3CCOCC3)CC2)cc1`, the AC50 was 6.51 µM.

In the case of `O=C(NCCCn1ccnc1)c1cc(-c2ccccc2)on1`, the AC50 was 8.03 µM.

As to `O=C(NCCCCO)c1cc(-c2ccccc2)on1`, the AC50 was 2.1 µM.

Consider `c1ccc(-c2nnc(Nc3nc(-c4ccccn4)nnc3-c3ccccc3)s2)cc1`, for which the AC50 is 7.41 µM.

For `c1ccc(-c2nnc(-c3ccccn3)nc2N2CCN(c3ccncc3)CC2)cc1`, the AC50 is 2.68 µM.

On to `Cc1cccc(CNc2nc(-c3ccccn3)nnc2-c2ccccc2)c1`, for which the AC50 is 0.621 µM.

On to `c1ccc(-c2nnc(-c3ccccn3)nc2NCC2CCCCC2)cc1`, for which the AC50 was 0.882 µM.

On to `Cc1ccc(CNc2nc(-c3ccccn3)nnc2-c2ccccc2)cc1`, for which the AC50 was 1.1 µM.

Consider `CN1CCN(c2nc(-c3ccccn3)nnc2-c2ccccc2)CC1`, for which the AC50 was 5.11 µM.

In the case of `c1ccc(-c2nnc(-c3ccccn3)nc2Nc2cnc3ccccc3n2)cc1`, the AC50 is 5.59 µM.

Regarding `c1ccc(CNc2nc(-c3ccccn3)nnc2-c2ccccc2)cc1`, the AC50 was 3.08 µM.

For `Cc1ccccc1CNc1nc(-c2ccccn2)nnc1-c1ccccc1`, the AC50 is 2.73 µM.

Consider `c1ccc(-c2nnc(-c3ccccn3)nc2NCC2CC2)cc1`, for which the AC50 was 3.37 µM.

Turning to `c1ccc(-c2cnc(Nc3nc(-c4ccccn4)nnc3-c3ccccc3)s2)cc1`, the AC50 was 17.7 µM.

As for `O=C(NCCCN1CCOCC1)c1cc(-c2ccccc2)on1`, the AC50 was 18.1 µM.

Regarding `O=C(NCCCO)c1cc(-c2ccccc2)on1`, the AC50 was 6.09 µM.

Take `O=C(NCC1CC1)c1cc(-c2ccccc2)on1`: the AC50 was 16.1 µM.

Take `c1ccc(-c2csc(Nc3nc(-c4ccccn4)nnc3-c3ccccc3)n2)cc1`: the AC50 was 10.1 µM.

Consider `c1ccc(-c2nnc(-c3ccccn3)nc2NCCCN2CCOCC2)cc1`, for which the AC50 was 2.42 µM.

In the case of `C=CCNc1nc(-c2ccccn2)nnc1-c1ccccc1`, the AC50 is 2.7 µM.

With `CC(C)(C)CCNc1nc(-c2ccccn2)nnc1-c1ccccc1`, the AC50 was 3.27 µM.

Consider `CCCCNC(=O)c1cc(-c2ccccc2)on1`, for which the AC50 is 6.16 µM.

For the molecule `Cc1ccc(Nc2nc(-c3ccccn3)nnc2-c2ccccc2)cn1`, the AC50 was 7.08 µM.

Consider `CN(C)c1nc(-c2ccccn2)nnc1-c1ccccc1`, for which the AC50 is 2.94 µM.

Take `c1ccc(-c2nnc(-c3ccccn3)nc2NCCN2CCOCC2)cc1`: the AC50 is 5.41 µM.

As for `c1ccc(-c2nnc(-c3ccccn3)nc2Nc2nc3ccccc3s2)cc1`, the AC50 was 5.32 µM.

With `O=C(NCCN1CCOCC1)c1cc(-c2ccccc2)on1`, the AC50 was 6.66 µM.

For the origin of these results see PubChem BioAssay AID488820 (Broad Institute, 2010).
